Sampled rows, rich in hits. Any-hit rate of the full collection: about 2.6%.
Vif inh: HIV Vif inhibition | inhibition, % at 7.49 µM | 340,000 tested, 0.35% active | HEK293T cells, Vif self-association by quenched fluorescence, imaging, 24 h; in the data active = inhibition above about 50%, passing the limit was not always enough; inconclusive = no clear call, values can overlap the other calls; inactive = below about 31%
MITF act: MITF TRPM1 promoter activation in melanoma cells. SK-MEL-5 TRPM1-promoter luciferase, 24 h; % of positive control, neutral wells = 0. activation, % at 12.5 µM. 300,000 tested, 0.75% active. AID 588334;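 active = mean activation of at least 80% with every replicate also reaching 80%; inconclusive = mean reaches 80% but some replicate falls short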;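 note: 0% = neutral control wells and 100% = parthenolide positive control wells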
esBAF inh: SWI/SNF esBAF complex inhibition | mouse ES cells, Bmi1-luciferase knock-in reporter, 24 h; 100% = twice the neutral-well signal | reporter increase, % at 12.5 µM | 350,000 tested, 2% active; in the data active = activation above about 40%; inconclusive = no clear call, values can overlap the other calls;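 note: 0% = median of the plate's neutral control wells and 100% = double that signal; a rise in the Bmi1 reporter signal indicates esBAF inhibition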
Wnt bcat act: Wnt/beta-catenin pathway activation; Wnt/beta-catenin reporter cell assay, activator, plate reader; activation, % at 9.35 µM; 300,000 tested, 1.2% active; in the data active = activation above about 30%, passing the limit was not always enough; inconclusive = no clear call, values can overlap the other calls;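 note: 0% = neutral control wells and 100% = positive control wells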
XiGFP reactiv: activators of X-chromosome reactivation in mouse fibroblasts. activation, % at 7.58 µM. 360,000 tested, 0.055% active. XiGFP mouse fibroblasts, % GFP-positive cells imaging, 3 d; cells co-treated with 5-aza-dC sensitizer; scaled so ellipticine positive control = 100%;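 active = mean normalized replicate activation at least 10% and every replicate at or above 10%; inconclusive = only one of the two criteria met; inactive = mean below 10% and not all replicates reach 10%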;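 note: 0% = median of on-plate neutral control wells and 100% = ellipticine 6 µM median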
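Schedule: 3 d treatment, 15 min room-temperature fixation; system: 68-5-11 XiGFP fibroblast line; buffer or medium: DMEM plus 5-aza-dC sensitizer; control set: ellipticine 6 µM positive control; compound: one concentration, pinned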
Active calls of the source: *; ? = inconclusive; . = no result given.

SMILES	Vif inh	MITF act	esBAF inh	Wnt bcat act	XiGFP reactiv
O=C(NCCc1ccccc1)c1ccc(S(=O)(=O)N2CCCCC2)cc1	10.4	.	28.9	-4.1	0.1
Oc1ccccc1-c1cc(-c2ccccc2)n[nH]1	-4.0	51.8	18.3	53.3*	0.0
CCN(Cc1cnn(C)c1)C(=O)c1ccc2nc(Cc3ccccc3F)oc2c1	10.2	.	21.4	-0.9	0.1
CCCNC(=O)Nc1ccc2c(c1)C(=O)N(C)[C@H]1CC[C@@H](CC(=O)O)O[C@H]1CO2	.	.	-1.0	.	0.1
C[C@@H]1CN([C@H](C)CO)C(=O)c2cc(C#CC(C)(C)O)cnc2O[C@@H]1CN(C)C(=O)C1CCC1	.	.	.	.	-1.2
O=C(NCCOC(=O)Nc1cccc2ccccc12)OCc1ccccc1	-2.1	1.1	-0.4	-0.7	0.1
Cc1cc(N=Nc2ccccc2)cc(C)c1NC(=O)C(F)(F)F	-3.8	107.1*	.	43.1*	0.5
COc1ccc(C(=O)COc2ccc(C)cc2NC(C)=O)cc1	3.0	.	.	55.9*	0.0
Fc1cccc2sc(Nc3nc4cc5c(cc4s3)OCO5)nc12	-8.0	69.7	95.6*	14.4	0.1
Cc1cc(C)c(NC(=O)CN)c(C)c1	7.1	-3.9	.	-2.1	0.1
O=C(C1CC1)N1CC[C@@H]2[C@H]1c1cc(Br)ccc1N[C@@H]2CO	.	.	47.2*	.	0.2
COC(=O)c1ccc(CN2CC(=O)N3[C@@H](CO)[C@H](c4ccc(Br)cc4)[C@@H]3C2)cc1	.	.	.	.	0.3
O=C(Nc1ccc(N2CCOCC2)c(F)c1)c1cccs1	-12.2	110.1*	23.2	?	-0.1
COc1ccc2c3c([nH]c2c1)[C@H](CO)NCC31CCN(C(=O)Cc2ccncc2)CC1	.	.	.	.	0.0
O=C(CCSc1ccc(Cl)cc1)NC1CCCCC1	4.9	3.1	.	.	.
O=C(C[C@H]1CC[C@@H]2[C@H](COC[C@H](O)CN2S(=O)(=O)c2ccc(F)cc2)O1)NCC1CCCCC1	.	.	-4.3	.	0.1
N#Cc1cccc(NC(=O)c2cc(C3CCCCN3S(=O)(=O)c3cccc4cccnc34)on2)c1 (stereo not drawn)	-25.1	.	52.2*	-3.4	0.0
Nc1c(C(=O)c2ccccc2)oc2ccccc12	3.4	5.2	10.5	4.9	.
CC(C)CC#Cc1ccc([C@@H]2[C@H](CO)N3C(=O)CN(C(=O)c4cccc(F)c4)C[C@@H]23)cc1	.	.	.	.	0.0
O=C(Nc1ccc(Cl)cc1C(F)(F)F)c1ccccc1Cl	0.9	13.2	.	0.9	0.0
COc1cc(-c2cnc3c(NC=O)cc(-c4ccccc4)cn23)cc(OC)c1OC	74.2*	.	-10.7	-2.6	1.0
CCOc1ccccc1OCCCC(=O)Nc1nc2ccccc2[nH]1	12.1	4.8	.	-0.3	0.4
S=c1[nH]nc(-c2ccncc2)n1/N=C/C(Cl)=C\c1ccccc1	3.8	70.9	.	31.8*	0.0
CC(C)NC(=O)N(C)C[C@H]1OCCCC[C@H](C)Oc2ccc(NS(=O)(=O)c3ccc(F)cc3)cc2C(=O)N([C@@H](C)CO)C[C@@H]1C	.	.	-3.1	.	-0.1
COCC(=O)N(C)C[C@H]1Oc2cc(C#C[C@@H](C)O)ccc2S(=O)(=O)N([C@H](C)CO)C[C@@H]1C	.	.	1.3	.	-0.3
SMILES	Vif inh	MITF act	esBAF inh	Wnt bcat act	XiGFP reactiv
CC(=O)NCCC1CCCCN1C(=O)c1cc(COc2cc(C)ccc2C)on1 (stereo not drawn)	-4.5	?	66.3*	22.1	0.0
COc1ccc(/C(N)=N/OC(=O)c2ccc([N+](=O)[O-])c(C)c2)cc1OC	-8.2	42.6	13.3	4.0	0.6
N#C/C(=C/c1ccc(N2CCCCC2)cc1)c1cccc(F)c1	-9.8	20.8	66.2*	33.4*	-0.1
C[C@@H]1CN([C@@H](C)CO)C(=O)c2cc(NC(=O)CCN3CCOCC3)ccc2O[C@H]1CN(C)CC1CCCCC1	.	.	0.1	.	-0.1
c1ccc(-c2csc(N3CCCCCC3)n2)cc1	0.0	54.5	42.8*	.	.
Cc1ccc(-c2ccc3c(c2)O[C@H](CN(C)C(=O)C2CCC2)[C@H](C)CN([C@@H](C)CO)S3(=O)=O)cc1	.	.	-1.0	.	-0.3
COc1ccc(C2=NNC(=O)C2(C)Br)cc1 (stereo not drawn)	-0.5	-4.5	.	51.2*	0.0
C=CCn1c(C)cc(C(=O)CSc2nc3ccccc3[nH]2)c1C	-23.8	0.7	-63.7	.	.
